Tested on: HFF
Assay: Cytotoxicity against human HFF cells assessed as reduction in cell viability incubated for 72 hrs or 10 days by MTT assay
Type: cell-based
Method in brief: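 MTT assay on uninfected cells exposed to compound for 72 h or 8–10 days, matching the antiviral assay durations. MTT (5 mg/mL stock in PBS) added, then 2–3 h at 37 °C. Formazan absorbance read at 560 nm.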

Nc1nc(O)c2ncn(COC(CO)CO)c2n1 [GANCICLOVIR]
CC50: > 200 µM

— ChEMBL document CHEMBL4354867, “Validation and Characterization of Five Distinct Novel Inhibitors of Human Cytomegalovirus” (J Med Chem, 2020)
